procasp3 activ = activators of human procaspase-3 | 0.11% of 330,000 active | AID 463141 | activation, % at 8.5 µM | recombinant procaspase-3 D3A, Ac-DEVD-pNA absorbance 405 nm | P42574;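 active = activation above the mean of all tested compounds plus 3 SD, cut at about 21% in these data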;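 also: 0% = DMSO alone and 100% = DMSO wells spiked with extra 5 µM PC-3 D3A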
Target sequence (P42574 whole entry D9A/D28A/D175A): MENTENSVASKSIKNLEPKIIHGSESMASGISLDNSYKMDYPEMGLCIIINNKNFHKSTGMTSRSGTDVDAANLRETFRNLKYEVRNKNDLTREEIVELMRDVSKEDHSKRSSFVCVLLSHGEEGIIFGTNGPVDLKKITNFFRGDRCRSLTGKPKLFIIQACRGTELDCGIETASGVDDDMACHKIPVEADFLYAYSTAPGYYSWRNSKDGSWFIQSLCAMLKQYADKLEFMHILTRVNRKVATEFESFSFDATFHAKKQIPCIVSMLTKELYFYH
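Test system: Procaspase-3 D3A mutant, all three cleavage aspartates alanine | Dosing: Single dose, 8.5 µM nominal compound, 0.8% DMSO | Schedule: 1 h preincubation, 2 h reaction | Technique: 405 nm absorbance of p-nitroaniline, reads at 0 and 120 min | Repeats: One well per compound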
PP1 inh = counter-screen for PP5 inhibitors: inhibitors of human PP1-alpha | inhibition, % at 6.7 µM | purified PP1alpha, OMFP fluorescence | P62136 | 0.9% of 320,000 active;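 active = inhibition above the mean inhibition of all tested compounds plus 3 SD, computed separately for each screening campaign, cut at about 15% in these data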
procasp7 counter = counter-screen: procaspase-7 (human) activation; P55210; recombinant procaspase-7, Ac-DEVD-pNA absorbance 405 nm; D23A/D198A/D206A triple mutant, cannot self-cleave; scale: DMSO 0, 5 µM enzyme 100; activation, % at 8.5 µM; 0.093% of 330,000 active;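 active = percent activation above the screen-wide mean plus 3 SD, cut at about 25% in these data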
Target sequence (P55210 whole entry D23A/D198A/D206A): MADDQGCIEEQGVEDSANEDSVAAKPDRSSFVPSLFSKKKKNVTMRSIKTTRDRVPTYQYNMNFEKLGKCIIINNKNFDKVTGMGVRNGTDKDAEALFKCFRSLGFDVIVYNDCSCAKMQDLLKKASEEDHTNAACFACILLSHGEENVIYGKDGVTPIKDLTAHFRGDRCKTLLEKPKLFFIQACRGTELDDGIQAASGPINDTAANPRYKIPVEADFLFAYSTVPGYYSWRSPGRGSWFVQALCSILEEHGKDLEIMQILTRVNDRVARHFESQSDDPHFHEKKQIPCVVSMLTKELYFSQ
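Detection: p-Nitroaniline absorbance at 405 nm, read at 0 and 120 min; system: Uncleavable procaspase-7 mutant enzyme; evaluation: % activation from two-timepoint absorbance difference, scaled to controls; times: 1 h enzyme–compound preincubation and 2 h substrate reaction, both 25 °C; buffer or medium: Zinc-free HEPES pH 7.4 with 300 mM NaCl, 0.01% Triton X-100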
PP5 inh = blocks human protein phosphatase 5 activity; P53041; purified PP5c, OMFP substrate fluorescence; inhibition, % at 6.7 µM; 0.18% of 320,000 active;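 active = inhibition above the campaign's mean inhibition across all tested compounds plus 3 SD, cut at about 9.5% in these data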;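 also: 0% = DMSO only and 100% = 100 µM cantharidin control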
PP5 conf = PP5 (human) inhibition, confirmation; shares compounds with PP5 inh; Purified PP5, fluorogenic phosphatase substrate, fluorescence; inhibition, % at 6.7 µM; 22% of 460 active; AID 2331; in the data active = inhibition above about 9.5%
PP1 inh counter = inhibits human PP1 phosphatase in PP5 counter-screen | PP1 enzyme, fluorescent phosphatase substrate | inhibition, % at 6.7 µM | shares compounds with PP5 inh | 4% of 460 active; in the data active = inhibition above about 16%
PP1 confirm = human PP1 phosphatase inhibition, confirmation; shares compounds with PP1 inh; inhibition, % at 6.7 µM; 52% of 1,900 active; purified PP1alpha, OMFP substrate fluorescence;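 active = mean PP1 inhibition above a set limit taken from the earlier primary screen, cut at about 15% in these data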
PP5 counter = inhibits human PP5 phosphatase in PP1 counter-screen; shares compounds with PP1 inh; purified PP5c, OMFP fluorescence; inhibition, % at 6.7 µM; 4% of 1,900 active; AID 2360;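 active = mean PP5 inhibition over triplicate wells above about 9.5% taken from the earlier PP1 screen, limit read from the data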
Active calls of the source: *; . = no result shown; ! = not confirmed by another sample. In the library only some 1.2% were active in any assay of this set; here they are far more common.

SMILES | procasp3 activ | PP1 inh | procasp7 counter | PP5 inh | PP1 confirm | PP5 counter | others
O=c1[nH]c(=S)[nH]c(O)c1N=Nc1cc(S(=O)(=O)Nc2ccc(Cl)cc2)ccc1Cl | 9 | 21* | 3 | 2 | 25* | 2
Cc1c2ccncc2c(C)c2c1[nH]c1ccccc12 | -27 | 31* | 16 | -1 | . | .
O=C(O)C1C2CCC(O2)C1C(=O)Nc1ccc(F)c(F)c1 (stereo not drawn) | -5 | 68* | -1 | 74* | 13 | 22*
Cc1[nH]n(-c2ccccc2)c(=O)c1C(c1ccc([N+](=O)[O-])cc1)c1c(C)[nH]n(-c2ccccc2)c1=O | 0 | -1 | 1 | 9.9* | . | . | PP5 conf=16*;PP1 inh counter=9
CCCN1CCC[C@@H](c2cccc(O)c2)C1 | 8 | -2 | 9 | -1 | . | .
CC(=O)c1ccccc1NC(=O)C1C2CCC(O2)C1C(=O)O (stereo not drawn) | -9 | 72* | -3 | 71* | 33* | 39*
c1ccc2c3c([nH]c2c1)C1(CCNCC1)NCC3 | 7 | 0 | -3 | 2 | . | .
C=C1C(O)[C@@H]2O[C@]3(CC[C@H](/C=C/C(C)[C@@H]4CC(C)=CC5(O[C@H](C[C@@](C)(O)C(=O)O)CCC5O)O4)O3)CC[C@H]2O[C@@H]1C(O)CC(C)[C@H]1OC2(CCCCO2)CCC1C (stereo partly drawn) | 6 | . | 18 | . | . | .
Cc1nn(CC(C)C)c(Cl)c1C(=O)NC1CCC(C)CC1 (stereo not drawn) | -3 | -4 | 9 | 0 | . | .
O=c1c2ccccc2[nH]c(=S)n1-c1ccc(Br)cc1 | 1 | 20* | -5 | -6 | . | .
CN(C)[C@@H]1C(=O)C(C(N)=O)=C(O)[C@@]2(O)C(=O)C3=C(O)c4c(O)cccc4[C@@](C)(O)[C@H]3C[C@@H]12 | 6 | 29* | -1 | -2 | . | .
CN(C)[C@@H]1C(=O)C(C(N)=O)=C(O)[C@@]2(O)C(=O)C3=C(O)c4c(O)cccc4[C@@](C)(O)C3[C@H](O)C12 (stereo partly drawn) | -2 | 20* | 1 | 1 | 14 | 12*!
CCCCn1c(NS(=O)(=O)c2ccccc2)c(C(=O)OCC)c2nc3ccccc3nc21 | -13 | 4 | -10 | 9 | . | .
O=c1[nH]c(=O)n(CCC2=CCCCC2)c(O)c1/C=N/Nc1ccccc1 | -9 | 10 | -33 | 2 | . | .
CC(C)C(=O)Nc1ccc(N2CCN(C)CC2)c(F)c1 | 6 | -1 | -2 | 1 | . | .
Cn1ncnc2c(=O)n(C)c(=O)nc1-2 | -9 | 38* | -11 | 13* | . | .
CCOC(=O)c1ccc(NC(=O)C2C3C=CC(O3)C2C(=O)O)cc1 (stereo not drawn) | -28 | 8 | -7 | 28* | . | . | PP5 conf=-3;PP1 inh counter=2
C/C=C(\C)C(=O)OC1C(C)=C2C(C1OC(=O)CCCCC)C(C)(OC(C)=O)CC(OC(=O)CCC)C1(O)C2OC(=O)C1(C)O (stereo not drawn) | 8 | 6 | -4 | 11* | . | . | PP5 conf=11*;PP1 inh counter=11
O=P(Oc1ccccc1)(Oc1ccccc1)c1ccccc1 | 5 | -4 | -3 | 2 | . | .
O=C1NC(=O)N(Cc2ccc(F)cc2)C(=O)/C1=C\C=C\c1ccco1 | -9 | 21* | -16 | 0 | 23* | -1
O=c1[nH]c(=O)n(CCC2=CCCCC2)c(O)c1/C=N/Nc1cccc2ccccc12 | -4 | 21* | 0 | 0 | 18* | 2
O=C(c1ccc(Cl)cc1)C1CCCN(Cc2ccc3ncccc3c2)C1 (stereo not drawn) | 2 | 0 | 9 | 1 | . | .
COC(=O)C1=C(c2ccc(S(C)(=O)=O)cc2)C[C@@H]2CC[C@H]1N2C(=O)NCCCOC(C)C | -2 | -2 | -3 | 1 | . | .
COc1ccccc1-n1c(-c2ccccc2F)nc2ccccc2c1=O | 3 | 6 | -5 | 0 | . | .
O=c1c2cc(Br)ccc2[nH]c(=S)n1-c1ccccc1 | -4 | 8 | 0 | 1 | . | .
SMILES | procasp3 activ | PP1 inh | procasp7 counter | PP5 inh | PP1 confirm | PP5 counter | others
Cc1c(C)c2ccc(OCC(=O)N3CCC(C(=O)O)(c4ccccc4)CC3)c(C)c2oc1=O | 0 | 2 | -6 | 3 | . | .
CCCCn1c(NC(=O)c2ccc(Br)o2)c(C(=O)OCC)c2nc3ccccc3nc21 | -18 | 4 | -27 | 13* | . | .
Clc1ccc(CCC(Cn2ccnc2)Sc2c(Cl)cccc2Cl)cc1 (stereo not drawn) | 4 | 34* | 0 | 5 | 28* | -3
CCOC(=O)c1ccc(-[n+]2c(-c3ccccc3)cc(-c3ccccc3)cc2-c2ccccc2)cc1 | 7 | 7 | 5 | 1 | . | .
CC(C)c1ccc(N2C(=O)NC(=O)/C(=C/C=C/c3ccco3)C2=O)cc1 | -5 | 17* | -14 | 4 | . | .
Clc1ccc(C(Cn2ccnc2)OCc2csc3c(Cl)cccc23)c(Cl)c1 (stereo not drawn) | 6 | 32* | -3 | 2 | 29* | -1
CC1CC(NC(=O)C2C3CCC(O3)C2C(=O)O)CC(C)(C)C1 (stereo not drawn) | 2 | 80* | -6 | 79* | 30* | 48*
Cc1ccc(N2C(=O)NC(=O)/C(=C/C=C/c3ccco3)C2=O)cc1 | -20 | 1 | -15 | 1 | . | .
CCOC(=O)c1cccc(NC(=O)c2c(O)[nH]c(=O)[nH]c2=O)c1 | 1 | 19* | -2 | 2 | 12 | -2
CCN(CC)C(=O)c1ccc2c(c1)C1C(Cl)C(Sc3ccccc3[N+](=O)[O-])CC1C(C(=O)O)N2 (stereo not drawn) | -18 | 19* | -40 | 1 | 2 | 2
Cc1ccc2c(c1Cl)NC(C(=O)O)C1CC(Sc3ccccc3[N+](=O)[O-])C(Cl)C21 (stereo not drawn) | -20 | 2 | -29 | 1 | . | .
O=C1CN=C(c2ccccc2)c2ccccc2N1Cc1ccc(C(F)(F)F)cc1 | -2 | -1 | -2 | 13* | . | . | PP5 conf=-1;PP1 inh counter=0
Cc1ccccc1N1C(=O)/C(=C/c2ccco2)C(=O)NC1=S | -10 | 69* | -10 | 4 | 35* | 2
COC(=O)C1=C(N)Oc2cc(C)oc(=O)c2C12C(=O)Nc1ccccc12 (stereo not drawn) | -5 | -5 | 4 | -1 | . | .
CCc1n[nH]c(CCN)n1 | 6 | -2 | -4 | -3 | . | .
C=CCN1C(=O)NC(=O)/C(=C/c2ccc(N(C)C)c(Br)c2)C1=O | -2 | 0 | -7 | -2 | . | .
Cc1nc2ccccc2c(=O)n1-c1cc([N+](=O)[O-])cc([N+](=O)[O-])c1 | -2 | -9 | -6 | -3 | . | .

High-throughput results: PubChem BioAssay, The Scripps Research Institute Molecular Screening Center
